Assay results taken from ChEMBL document CHEMBL4219031, “Identification and Characterization of Von Hippel-Lindau-Recruiting Proteolysis Targeting Chimeras (PROTACs) of TANK-Binding Kinase 1” (J Med Chem, 2018).

Columns and labels:
[1] = target: T1, von Hippel-Lindau disease tumor suppressor/Serine/threonine-protein kinase TBK1 (Homo sapiens, UniProt Q9UHD2+P40337); test: Induction of VHL-mediated TBK1 degradation in human Panc02.13 cells after 16 hrs by Western blot method; assay type: cell-based
Summary of the method: (§1)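 For phospho-IRF3 read-out, TLR3 agonist Poly I:C added for the final 3 h. Cells lysed in RIPA buffer with protease/phosphatase inhibitors, lysates clarified at 16,000g, run on SDS-PAGE and immunoblotted for TBK1, pIRF3 and GAPDH.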
Target sequence in this assay (P40337 whole entry, one chain of several): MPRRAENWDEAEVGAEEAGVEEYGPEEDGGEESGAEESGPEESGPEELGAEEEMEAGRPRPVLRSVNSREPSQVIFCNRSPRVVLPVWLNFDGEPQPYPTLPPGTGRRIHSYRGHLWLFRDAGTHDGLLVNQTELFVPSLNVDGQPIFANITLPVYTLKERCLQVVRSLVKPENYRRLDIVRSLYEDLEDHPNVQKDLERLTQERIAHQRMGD

[2] = target: T1, von Hippel-Lindau disease tumor suppressor/Serine/threonine-protein kinase TBK1; test: Induction of VHL-mediated TBK1 degradation in human Panc02.13 cells after 16 hrs by Western blot method relative to control; assay type: cell-based
Summary of the method: as §1, with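 “Panc02.13 cells grown in RPMI-1640 with 15% FBS and 10 units/mL human recombinant insulin, exposed to compound for 16 h. For” for “For”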
Target sequence in this assay (P40337 whole entry, looked up, one chain of several): as the sequence (P40337 whole entry, one chain of several) above

[3] = target: T2, Serine/threonine-protein kinase TBK1 (Homo sapiens, UniProt Q9UHD2); test: Binding affinity to human full length wild-type TBK1 expressed in mammalian expression system
T2 sequence (Q9UHD2 whole entry): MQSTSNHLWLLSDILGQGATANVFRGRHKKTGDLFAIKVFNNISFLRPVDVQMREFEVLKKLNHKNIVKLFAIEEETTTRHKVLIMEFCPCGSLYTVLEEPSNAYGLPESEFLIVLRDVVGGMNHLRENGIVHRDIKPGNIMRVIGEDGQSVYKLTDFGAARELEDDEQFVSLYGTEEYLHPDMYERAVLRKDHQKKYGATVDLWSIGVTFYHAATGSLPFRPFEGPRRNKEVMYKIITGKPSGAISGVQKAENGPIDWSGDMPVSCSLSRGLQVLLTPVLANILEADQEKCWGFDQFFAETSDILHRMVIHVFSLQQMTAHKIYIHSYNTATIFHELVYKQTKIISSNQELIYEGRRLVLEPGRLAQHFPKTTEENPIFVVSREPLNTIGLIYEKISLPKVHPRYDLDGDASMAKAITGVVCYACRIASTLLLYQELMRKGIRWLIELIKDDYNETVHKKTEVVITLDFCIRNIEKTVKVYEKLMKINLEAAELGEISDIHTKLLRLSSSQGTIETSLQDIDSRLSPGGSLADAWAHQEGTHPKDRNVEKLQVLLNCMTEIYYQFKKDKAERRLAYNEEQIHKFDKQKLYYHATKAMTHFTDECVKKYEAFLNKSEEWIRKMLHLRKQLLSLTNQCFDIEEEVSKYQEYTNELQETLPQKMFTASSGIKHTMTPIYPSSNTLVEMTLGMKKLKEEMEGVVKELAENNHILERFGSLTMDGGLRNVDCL

[4] = target: von Hippel-Lindau disease tumor suppressor/Elongin-C/Elongin-B/HIF1A (Homo sapiens, UniProt P40337+Q15369+Q15370+Q16665); test: Inhibition of His-tagged VHL/elongin B/elongin C (unknown origin) interaction with HIF1alpha preincubated for 10 mins followed by fluorescin labelled HIF1alpha peptide addition measured after 2 hrs by fluorescence polarization assay; assay type: protein-complex assay
Summary of the method: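 VHL coexpressed and copurified with Elongin B and C (VCB). Compound preincubated 10 min with VHL in 50 mM Tris pH 7.5, 200 mM NaCl, 2 mM DTT, 1% DMSO. Polarization converted to percent binding against control wells; IC50 from four-parameter fit.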

Sequence of von Hippel-Lindau disease tumor suppressor/Elongin-C/Elongin-B/HIF1A (P40337 whole entry, looked up): as the sequence (P40337 whole entry, one chain of several) above
Sequence of von Hippel-Lindau disease tumor suppressor/Elongin-C/Elongin-B/HIF1A (Q15369 whole entry, looked up): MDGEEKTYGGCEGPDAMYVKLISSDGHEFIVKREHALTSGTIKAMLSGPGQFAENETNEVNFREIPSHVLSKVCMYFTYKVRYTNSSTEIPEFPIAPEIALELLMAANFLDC
Sequence of von Hippel-Lindau disease tumor suppressor/Elongin-C/Elongin-B/HIF1A (Q15370 whole entry, looked up): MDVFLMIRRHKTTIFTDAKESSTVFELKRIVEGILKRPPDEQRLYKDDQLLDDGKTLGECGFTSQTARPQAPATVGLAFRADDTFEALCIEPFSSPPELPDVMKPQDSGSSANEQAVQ
Sequence of von Hippel-Lindau disease tumor suppressor/Elongin-C/Elongin-B/HIF1A (Q16665 whole entry, looked up): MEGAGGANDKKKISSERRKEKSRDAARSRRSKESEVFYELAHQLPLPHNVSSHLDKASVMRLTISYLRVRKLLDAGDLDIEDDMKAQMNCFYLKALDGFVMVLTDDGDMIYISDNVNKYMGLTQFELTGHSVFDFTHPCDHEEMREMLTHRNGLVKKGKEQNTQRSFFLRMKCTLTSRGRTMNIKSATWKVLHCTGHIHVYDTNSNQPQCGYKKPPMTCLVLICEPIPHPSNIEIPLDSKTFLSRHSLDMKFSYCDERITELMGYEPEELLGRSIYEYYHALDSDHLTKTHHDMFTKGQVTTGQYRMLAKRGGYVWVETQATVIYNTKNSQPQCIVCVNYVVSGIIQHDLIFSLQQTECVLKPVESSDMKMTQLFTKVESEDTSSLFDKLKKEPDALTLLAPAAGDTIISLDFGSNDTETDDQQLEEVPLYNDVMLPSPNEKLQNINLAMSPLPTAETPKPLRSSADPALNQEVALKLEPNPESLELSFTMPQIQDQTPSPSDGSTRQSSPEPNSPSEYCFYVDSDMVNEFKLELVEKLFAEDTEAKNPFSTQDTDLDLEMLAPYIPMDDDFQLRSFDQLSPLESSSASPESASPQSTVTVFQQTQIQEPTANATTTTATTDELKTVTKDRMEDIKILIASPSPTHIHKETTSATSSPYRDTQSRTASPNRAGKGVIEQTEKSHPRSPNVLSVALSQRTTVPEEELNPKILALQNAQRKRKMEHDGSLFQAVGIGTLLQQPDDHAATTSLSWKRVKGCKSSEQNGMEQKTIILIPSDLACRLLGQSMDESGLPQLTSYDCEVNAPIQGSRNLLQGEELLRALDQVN

DC50 [1] | Emax [2] | Kd [3] | IC50 [4] | SMILES
3 nM | 96% | 4 nM |  | Cc1ncsc1-c1ccc(CNC(=O)[C@@H]2C[C@@H](O)CN2C(=O)[C@@H](NC(=O)COCCCOCCCCOCCCOc2ccc(Nc3ncc(I)c(NCCCN(C)C(=O)C4CCC4)n3)cc2)C(C)(C)C)cc1
544 nM | 70% | 1040 nM |  | Cc1ncsc1-c1ccc(CNC(=O)[C@@H]2C[C@@H](O)CN2C(=O)[C@@H](NC(=O)COCCCOCCCCOCCCOc2ccc(Nc3ncc(C4CCC4)c(NCCCN(C)C(=O)C4CCC4)n3)cc2)C(C)(C)C)cc1
88 nM | 79% |  |  | Cc1ncsc1-c1ccc(CNC(=O)[C@@H]2C[C@@H](O)CN2C(=O)[C@@H](NC(=O)COCCCOCCCCCOc2ccc(Nc3ncc(Br)c(NCCCN(C)C(=O)C4CCC4)n3)cc2)C(C)(C)C)cc1
29 nM | 96% | 13 nM |  | Cc1ncsc1-c1ccc(CNC(=O)[C@@H]2C[C@@H](O)CN2C(=O)[C@@H](NC(=O)COCCCOCCCCOCCCOc2ccc(Nc3ncc(C(F)(F)F)c(NCCCN(C)C(=O)C4CCC4)n3)cc2)C(C)(C)C)cc1
3 nM | 96% |  |  | Cc1ncsc1-c1ccc(CNC(=O)[C@@H]2C[C@@H](O)CN2C(=O)[C@@H](NC(=O)COCCOCCCCOCCCCOCCOCCOc2ccc(Nc3ncc(Br)c(NCCCN(C)C(=O)C4CCC4)n3)cc2)C(C)(C)C)cc1
121 nM | 77% | 275 nM |  | CCc1cnc(Nc2ccc(OCCCOCCCCOCCCOCC(=O)N[C@H](C(=O)N3C[C@H](O)C[C@H]3C(=O)NCc3ccc(-c4scnc4C)cc3)C(C)(C)C)cc2)nc1NCCCN(C)C(=O)C1CCC1
> 1000 nM |  |  |  | Cc1ncsc1-c1ccc(CNC(=O)[C@@H]2C[C@@H](O)CN2C(=O)[C@@H](NC(=O)COCCCCOc2ccc(Nc3ncc(Br)c(NCCCN(C)C(=O)C4CCC4)n3)cc2)C(C)(C)C)cc1
864 nM | 71% |  | 9900 nM | CC[C@H](NC(=O)COCCCOCCCCOCCCOc1ccc(Nc2ncc(Br)c(NCCCN(C)C(=O)C3CCC3)n2)cc1)C(=O)N1C[C@H](O)C[C@H]1C(=O)NCc1ccc(-c2scnc2C)cc1
> 1000 nM |  |  |  | Cc1ncsc1-c1ccc(CNC(=O)[C@@H]2C[C@@H](O)CN2C(=O)[C@@H](NC(=O)COCCOCCOc2ccc(Nc3ncc(Br)c(NCCCN(C)C(=O)C4CCC4)n3)cc2)C(C)(C)C)cc1
92 nM | 89% | 270 nM |  | Cc1cnc(Nc2ccc(OCCCOCCCCOCCCOCC(=O)N[C@H](C(=O)N3C[C@H](O)C[C@H]3C(=O)NCc3ccc(-c4scnc4C)cc3)C(C)(C)C)cc2)nc1NCCCN(C)C(=O)C1CCC1
48 nM | 96% | 130 nM |  | C=Cc1cnc(Nc2ccc(OCCCOCCCCOCCCOCC(=O)N[C@H](C(=O)N3C[C@H](O)C[C@H]3C(=O)NCc3ccc(-c4scnc4C)cc3)C(C)(C)C)cc2)nc1NCCCN(C)C(=O)C1CCC1
> 1000 nM | 34% |  | 25000 nM | Cc1ncsc1-c1ccc(CNC(=O)[C@@H]2C[C@@H](O)CN2C(=O)[C@H](C)NC(=O)COCCCOCCCCOCCCOc2ccc(Nc3ncc(Br)c(NCCCN(C)C(=O)C4CCC4)n3)cc2)cc1
292 nM | 76% |  |  | Cc1ncsc1-c1ccc(CNC(=O)[C@@H]2C[C@@H](O)CN2C(=O)[C@@H](NC(=O)COCCCCCOCCCCOCCCCOCCCCOCCCCCOc2ccc(Nc3ncc(Br)c(NCCCN(C)C(=O)C4CCC4)n3)cc2)C(C)(C)C)cc1
65 nM | 96% | 245 nM |  | Cc1ncsc1-c1ccc(CNC(=O)[C@@H]2C[C@@H](O)CN2C(=O)[C@@H](NC(=O)COCCCOCCCCOCCCOc2ccc(Nc3ncc(C4CC4)c(NCCCN(C)C(=O)C4CCC4)n3)cc2)C(C)(C)C)cc1
> 1000 nM | 0% |  | > 100000 nM | Cc1ncsc1-c1ccc(CNC(=O)[C@@H]2C[C@@H](O)CN2C(=O)CNC(=O)COCCCOCCCCOCCCOc2ccc(Nc3ncc(Br)c(NCCCN(C)C(=O)C4CCC4)n3)cc2)cc1
282 nM | 74% | 104 nM |  | Cc1ncsc1-c1ccc(CNC(=O)[C@@H]2C[C@@H](O)CN2C(=O)[C@@H](NC(=O)COCCCOCCCCOCCCOc2ccc(Nc3ncc(F)c(NCCCN(C)C(=O)C4CCC4)n3)cc2)C(C)(C)C)cc1
> 1000 nM |  | 725 nM |  | Cc1ncsc1-c1ccc(CNC(=O)[C@@H]2C[C@@H](O)CN2C(=O)[C@@H](NC(=O)COCCCOCCCCOCCCOc2ccc(Nc3nccc(NCCCN(C)C(=O)C4CCC4)n3)cc2)C(C)(C)C)cc1
29 nM | 96% |  |  | Cc1ncsc1-c1ccc(CNC(=O)[C@@H]2C[C@@H](O)CN2C(=O)[C@@H](NC(=O)COCCOCCOCCOCCOCCOc2ccc(Nc3ncc(Br)c(NCCCN(C)C(=O)C4CCC4)n3)cc2)C(C)(C)C)cc1
34 nM | 96% |  |  | Cc1ncsc1-c1ccc(CNC(=O)[C@@H]2C[C@@H](O)CN2C(=O)[C@@H](NC(=O)COCCOCCOCCOCCOCCOCCOc2ccc(Nc3ncc(Br)c(NCCCN(C)C(=O)C4CCC4)n3)cc2)C(C)(C)C)cc1
25 nM | 96% |  |  | Cc1ncsc1-c1ccc(CNC(=O)[C@@H]2C[C@@H](O)CN2C(=O)[C@@H](NC(=O)CCOCCCOCCCOCCCOCCCOc2ccc(Nc3ncc(Br)c(NCCCN(C)C(=O)C4CCC4)n3)cc2)C(C)(C)C)cc1
288 nM | 75% |  | 16000 nM | CCC[C@H](NC(=O)COCCCOCCCCOCCCOc1ccc(Nc2ncc(Br)c(NCCCN(C)C(=O)C3CCC3)n2)cc1)C(=O)N1C[C@H](O)C[C@H]1C(=O)NCc1ccc(-c2scnc2C)cc1
10 nM | 96% | 10.4 nM |  | Cc1ncsc1-c1ccc(CNC(=O)[C@@H]2C[C@@H](O)CN2C(=O)[C@@H](NC(=O)COCCCOCCCCOCCCOc2ccc(Nc3ncc(Cl)c(NCCCN(C)C(=O)C4CCC4)n3)cc2)C(C)(C)C)cc1
> 1000 nM |  |  |  | Cc1ncsc1-c1ccc(CNC(=O)[C@@H]2C[C@@H](O)CN2C(=O)[C@@H](NC(=O)CCCCCOCCOc2ccc(Nc3ncc(Br)c(NCCCN(C)C(=O)C4CCC4)n3)cc2)C(C)(C)C)cc1
95 nM | 90% |  |  | Cc1ncsc1-c1ccc(CNC(=O)[C@@H]2C[C@@H](O)CN2C(=O)[C@@H](NC(=O)CCCCCOCCCCOCCCCOc2ccc(Nc3ncc(Br)c(NCCCN(C)C(=O)C4CCC4)n3)cc2)C(C)(C)C)cc1
> 1000 nM |  |  |  | Cc1ncsc1-c1ccc(CNC(=O)[C@@H]2C[C@@H](O)CN2C(=O)[C@@H](NC(=O)COCCCOCCCOc2ccc(Nc3ncc(Br)c(NCCCN(C)C(=O)C4CCC4)n3)cc2)C(C)(C)C)cc1
103 nM | 92% |  |  | Cc1ncsc1-c1ccc(CNC(=O)[C@@H]2C[C@@H](O)CN2C(=O)[C@@H](NC(=O)COCCOCCOCCOCCOc2ccc(Nc3ncc(Br)c(NCCCN(C)C(=O)C4CCC4)n3)cc2)C(C)(C)C)cc1
71 nM | 86% |  |  | Cc1ncsc1-c1ccc(CNC(=O)[C@@H]2C[C@@H](O)CN2C(=O)[C@@H](NC(=O)COCCOCCOCCCCOc2ccc(Nc3ncc(Br)c(NCCCN(C)C(=O)C4CCC4)n3)cc2)C(C)(C)C)cc1
6 nM | 96% |  |  | Cc1ncsc1-c1ccc(CNC(=O)[C@@H]2C[C@@H](O)CN2C(=O)[C@@H](NC(=O)COCCOCCCCOCCCCOCCOc2ccc(Nc3ncc(Br)c(NCCCN(C)C(=O)C4CCC4)n3)cc2)C(C)(C)C)cc1
> 1000 nM |  |  |  | Cc1ncsc1-c1ccc(CNC(=O)[C@@H]2C[C@@H](O)CN2C(=O)[C@@H](NC(=O)COCCOCCOCCOc2ccc(Nc3ncc(Br)c(NCCCN(C)C(=O)C4CCC4)n3)cc2)C(C)(C)C)cc1
